Bioassay records deposited in PubChem by several laboratories.
NTR1 ag – activates human neurotensin receptor 1. NTR1-U2OS beta-arrestin-GFP spot imaging, agonist mode. activation, % at 20 µM. P30989. AID 493036. hit rate 0.17% among 330,000;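 active = activation at or above 40% of the spot to cytoplasm intensity ratio, with at least 20 cells analyzed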;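 note: 0% = DMSO without peptide and 100% = 100 nM NTR1 peptide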
MC4R ag barr – agonists of human melanocortin 4 receptor (MC4R) beta-arrestin; P32245; U2OS MC4R beta-arrestin complementation, luminescence; percent of melanotan II response, DMSO zero; activation, % at 8.9 µM; hit rate 0.98% among 360,000;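 active = activation above a per-plate cutoff, the mean activation of sample wells on that plate plus 3 SD, cut at about 8% in these data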
AI-2 QS mod – Vibrio harveyi AI-2 quorum sensing modulation; hit rate 0.4% among 300,000; activity change, % at 7.5 µM; AID 2094; Vibrio harveyi JMH597 AI-2 luminescence/OD600 ratio, 9 h; active compounds read low; strain lacks LuxN and CqsS sensors; 0 = neutral-control median; in the data active = activity change below about -75%, passing the limit was not always enough;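 note: luminescence divided by OD600 gain over 9 h not by final OD600 alone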
MC4R antag cAMP – human MC4R antagonism in cAMP assay | inhibition, % at 6.5 µM | MC4R-expressing cells, MTII-stimulated cAMP, LANCE TR-FRET | hit rate 0.48% among 360,000 | P32245;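 active = inhibition above its plate's cutoff, the mean of tested wells on that plate plus 3 SD, cut at about 29% in these data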;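 note: 0% = Melanotan II alone and 100% = Melanotan II plus saturating MCL0020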
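Assay system: human MC4R-expressing U2OS cells; reagent: Melanotan II stimulation of cells; dosing: 6.5 µM single dose; timing: compound 30 min, challenge 1 h, detection 1 h; signal: TR-FRET cAMP assay; replicates: one well per compound, no replicates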
MC4R barr ag – human MC4R beta-arrestin agonism confirmation. AID 602192. hit rate 31% among 2,400. U2OS MC4R beta-arrestin recruitment, luminescence; scaled DMSO 0%, Melanotan II 100%. activation, % at 8.9 µM. shares compounds with MC4R ag barr;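 active = mean activation across replicates above the hit cutoff set in the earlier primary screen, cut at about 8% in these data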
MOR-DOR barr ag – counter-screen for MC4R agonists: agonists of mu-delta opioid heterodimer; shares compounds with MC4R ag barr; U2OS PathHunter beta-arrestin, beta-gal luminescence; percent of deltorphin B response, DMSO zero; activation, % at 9.2 µM; hit rate 5.8% among 2,400; AID 602194;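 active = mean activation across replicates exceeds the hit threshold derived in the earlier primary screen, cut at about 18% in these data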;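 note: 100% = deltorphin B at 0.9 µM final and 0% = DMSO alone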
* marks the source's active call; other numbers are inactive results; x = no result shown. Sampled rows, rich in hits. Any-hit rate of the full collection: about 1.8%.

SMILES	NTR1 ag	MC4R ag barr	AI-2 QS mod	MC4R antag cAMP	MC4R barr ag	MOR-DOR barr ag
COc1c(F)c(F)c(C(=O)Nc2ccc(N3CCN(Cc4ccccc4)CC3)cc2)c(F)c1F	10	11*	7	13	2	4
NC(CCc1ccccc1)c1csc(Nc2nncc3ccccc23)n1 (stereo not given)	x	16*	x	4	12*	9
N#C/C(=C\c1ccc[nH]1)C(=O)Nc1ccccc1Cl	-1	12*	21	11	0	14
CC(C)c1ccc(NC(=O)COC(=O)/C=C/c2cccc([N+](=O)[O-])c2)cc1	0	16*	24	1	1	3
O=C(COC(=O)c1ccccc1Nc1cccc(C(F)(F)F)c1)NCc1ccco1	-2	13*	12	-7	6	9
COC(=O)c1ccc(-c2nc(CN3CCN(C(=O)c4ccco4)CC3)c(C)o2)cc1	x	1	x	-15	x	x
O=C(Nc1cccc2c1CCCC2)c1ccccc1Br	-1	-1	4	0	x	x
O=C(NC(Cc1c[nH]c2ccccc12)C(=O)O)c1ccc(F)cc1 (stereo not given)	2	2	22	24	x	x
Cc1sc2nc(CSc3cccc(C(F)(F)F)c3)[nH]c(=O)c2c1C	3	16*	17	-10	5	3
CNC(=S)/N=C/NOCc1c(Cl)cccc1Cl	2	-1	19	9	x	x
COc1ccc(OC)c(NC(=O)C(C#N)=Cc2ccco2)c1	x	6	x	-11	x	x
O=C(CSc1nnc(CNC(=O)c2ccc(F)cc2)o1)Nc1nccs1	0	1	21	4	x	x
O=C(CSc1ncccn1)NC(=O)Cc1ccccc1	0	-1	x	7	x	x
CCOc1ccc(-c2nnc3n2N=C(c2ccc(OC)cc2)CS3)cc1	2	12*	-4	-7	3	7
COc1cccc(C2(c3cccc(OC)c3)CC2C(=O)Nc2cccc3ccccc23)c1 (stereo not given)	3	9.6*	-3	10	1	4
Cc1ccnc(NC(=O)c2ccc(NS(=O)(=O)/C=C/c3ccccc3)cc2)c1	0	1	37	2	x	x
O=C(C[C@H]1C/C=C\C[C@@H](Cc2ccc(F)cc2)C(=O)OC[C@@H]2CCCN2C1=O)NCCO	0	-1	x	4	x	x
COCC(=O)Nc1c(C(=O)Nc2ccccc2OC)oc2ccccc12	5	22*	16	3	3	5
O=C(/C=C/c1ccccc1)NC(=S)NNC(=O)c1cnccn1	0	-2	-8	-4	x	x
COCCNC(=O)C1(C)CCN(C(=O)c2ccc3c(c2)C(C)(C)CCC3(C)C)C1 (stereo not given)	x	1	x	14	x	x
CCOc1ccc(Br)cc1C1=CC(=O)C[C@H](c2ccc(OC)cc2)C1	3	-1	x	-17	x	x
COc1ccc(C)cc1NC(=O)COC(=O)c1ccc2c(c1)OCCO2	1	10*	x	1	-2	17
CCc1ccc(/C=C2/C(=O)N(c3ccccc3)C(=S)N2CC(=O)OC)s1	20	10*	14	4	7	6
O=C(COC(=O)c1ccccc1Nc1ccccc1)NCc1ccccc1Cl	6	16*	44	12	10*	4
O=C(NCC(=O)N1CC=C(c2ccccc2)CC1)c1ccco1	-1	-1	3	0	x	x
Cc1ccc(C(=O)Nc2ccncc2)c(C)c1	1	-1	13	-2	x	x
CCc1ccc(CCC(=O)Nc2ncc(Cc3ccccc3Cl)s2)o1	0	18*	22	-27	25*	13
COc1ccc(-n2nc(C(=O)NCC(=O)Nc3ccccn3)c3ccccc3c2=O)cc1Cl	3	15*	28	-3	24*	9
N#C/C(=C\c1ccc(-c2ccc(F)cc2)o1)C(=O)Nc1nc(-c2cccs2)cs1	11	39*	0	12	19*	1
C/C=C(/C)C(=O)OC1CC(C)(C)C[C@H]2C3=CC[C@@H]4[C@@]5(C)CCC(O[C@@H]6O[C@@H](C(=O)O)[C@@H](O)C(O[C@@H]7OC[C@H](O)[C@@H](O)[C@@H]7O[C@@H]7OC(CO)C(O)[C@@H](O)[C@@H]7O)C6O[C@@H]6OC(CO)C(O)C(O)C6O)[C@@](C)(CO)[C@@H]5CC[C@]4(C)[C@]3(C)CC(O)[C@@]12CO (stereo not given in full)	8	9.9*	x	27	8.6*	4
